Test results from ChEMBL document CHEMBL1921703 (Eur J Med Chem, 2011).

What was measured:
Plasma [1] = experiment: AUC (0 to t) in Kunming mouse plasma at dose equivalent to 10 mg/kg, iv of naproxen administered as single dose; format: ADME, organism-based; design: dose 10 mg/kg, route intravenous; conditions: in vivo
Kidney = experiment: Drug uptake in Kunming mouse kidney assessed as naproxen level at dose equivalent to 10 mg/kg, iv of naproxen administered as single dose measured by HPLC analysis; format: ADME, organism-based; design: dose 10 mg/kg, route intravenous; conditions: in vivo
Heart = experiment: Drug uptake in Kunming mouse heart assessed as naproxen level at dose equivalent to 10 mg/kg, iv of naproxen administered as single dose measured by HPLC analysis; format: ADME, organism-based; design: dose 10 mg/kg, route intravenous; conditions: in vivo
Muscle tissue = experiment: Drug uptake in Kunming mouse muscle assessed as naproxen level at dose equivalent to 10 mg/kg, iv of naproxen administered as single dose measured by HPLC analysis; format: ADME, organism-based; design: dose 10 mg/kg, route intravenous; conditions: in vivo
Liver = experiment: Drug uptake in Kunming mouse liver assessed as naproxen level at dose equivalent to 10 mg/kg, iv of naproxen administered as single dose measured by HPLC analysis; format: ADME, organism-based; design: dose 10 mg/kg, route intravenous; conditions: in vivo
Brain [2] = experiment: AUC (0 to t) in Kunming mouse brain at dose equivalent to 10 mg/kg, iv of naproxen administered as single dose; format: ADME, organism-based; design: dose 10 mg/kg, route intravenous; conditions: in vivo
Plasma [3] = experiment: Prodrug conversion in Kunming mouse plasma assessed as compound hydrolysis to naproxen at dose equivalent to 10 mg/kg, iv of naproxen measured by HPLC analysis; format: ADME, organism-based; design: dose 10 mg/kg, route intravenous; conditions: in vivo
Brain [4] = experiment: Prodrug conversion in mouse brain homogenate assessed as naproxen release at 250 uM/mL by HPLC analysis; format: ADME, tissue-based; conditions: in vitro, TDE = time-dependent effect
In short: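 Prodrugs were incubated at 37 °C for up to 90 min in mouse brain homogenate (1:5 w/v in pH 7.4 phosphate buffer). […] Peak areas were normalised to the reference prodrug peak at 15 min, SD n = 3.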

[5] = Metabolic stability in mouse plasma assessed as half life at 250 umol/mL by HPLC analysis; format: ADME, cell-free
In short: (§1)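 Mouse plasma, diluted with two volumes of water, or brain homogenate (1:5 w/v in cold pH 7.4 phosphate buffer) was spiked with methanol stock (1:4 v/v) and incubated at 37 °C. Aliquots taken at 0–90 min were quenched with acetonitrile and centrifuged. Remaining prodrug was measured by HPLC-UV at 238 nm. Rate constant came from ln(peak area) regression against time, and half-life followed from it.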

[6] = Metabolic stability in mouse brain homogenate assessed as half life at 250 umol/mL by HPLC analysis; format: ADME, tissue-based; in short: as §1
Brain [7] = experiment: Metabolic stability in mouse brain homogenate assessed as first order rate constant of compound disappearance at 250 umol/mL by HPLC analysis; format: ADME, tissue-based; in short: as §1
Plasma [8] = experiment: Metabolic stability in mouse plasma assessed as first order rate constant of compound disappearance at 250 umol/mL by HPLC analysis; format: ADME, cell-free; in short: as §1
[9] = Chemical stability of the compound in phosphate buffer at pH 7.4 assessed as half life at 250 umol/mL by HPLC analysis; format: physicochemical
In short: (§2)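 Each compound, added as methanol stock, was incubated in phosphate buffer at pH 2.5, 5.0, 7.4 or 8.0 (1:4 v/v) at 37 °C. Samples were taken at 0, 1, 3, 6, 12 and 24 h. Remaining ester was measured by HPLC-UV at 238 nm on C18 with methanol-water 80:20. The pseudo-first-order rate constant came from linear regression of ln(peak area) against time, and half-life followed from it.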

[10] = Chemical stability of the compound in phosphate buffer at pH 8.0 assessed as half life at 250 umol/mL by HPLC analysis; format: physicochemical; in short: as §2
[11] = Chemical stability of the compound in phosphate buffer at pH 5 assessed as half life at 250 umol/mL by HPLC analysis; format: physicochemical; in short: as §2
[12] = Chemical stability of the compound in phosphate buffer at pH 2.5 assessed as half life at 250 umol/mL by HPLC analysis; format: physicochemical; in short: as §2
[13] = Chemical stability of the compound in phosphate buffer at pH 8.0 assessed as first order rate constant of compound disappearance at 250 umol/mL by HPLC analysis; format: physicochemical; in short: as §2
[14] = Chemical stability of the compound in phosphate buffer at pH 7.4 assessed as first order rate constant of compound disappearance at 250 umol/mL by HPLC analysis; format: physicochemical; in short: as §2
[15] = Chemical stability of the compound in phosphate buffer at pH 2.5 assessed as first order rate constant of compound disappearance at 250 umol/mL by HPLC analysis; format: physicochemical; in short: as §2
[16] = Chemical stability of the compound in phosphate buffer at pH 5 assessed as first order rate constant of compound disappearance at 250 umol/mL by HPLC analysis; format: physicochemical; in short: as §2
in vivo [17] = conditions: Kunming, mouse, brain, iv, 10 mg/kg
in vivo [18] = conditions: Kunming, mouse, brain, iv, 10 mg/kg; remark: listed apart in the source
in vivo [19] = conditions: Kunming, mouse, brain, iv, 10 mg/kg; remark: listed apart in the source

Row | Compound | AUCt (Plasma [1]) | Drug uptake (Kidney) | Drug uptake (Heart) | Drug uptake (Muscle tissue) | Drug uptake (Liver) | AUCt (Brain [2]) | Drug metabolism (Plasma [3]) | Drug metabolism (Brain [4]) | half-life at 250 umol/mL [5] | half-life at 250 umol/mL [6] | Activity (Brain [7]) | Activity (Plasma [8]) | half-life at 250 umol/mL [9] | half-life at 250 umol/mL [10] | half-life at 250 umol/mL [11] | half-life at 250 umol/mL [12] | Activity [13] | Activity [14] | Activity [15] | Activity [16] | other results
1 | COc1ccc2cc([C@H](C)C(=O)OC[C@H]3O[C@H](O)[C@H](O)[C@@H](O)[C@@H]3O)ccc2c1 | 10353.27 µg/min/mL | Active | Active | Active | Active | 3930.87 µg·min/g | Active | tde | 1.48 h | 1.68 h | 0.683 ×10⁻² /min | 0.782 ×10⁻² /min | 114 h | 23.8 h | 107 h | 53.3 h | 2.91 ×10⁻² /hr | 0.607 ×10⁻² /hr | 1.3 ×10⁻² /hr | 0.645 ×10⁻² /hr | 
2 | COc1ccc2cc([C@H](C)C(=O)OCC/C(SSCc3ccccc3)=C(\C)N(C)C=O)ccc2c1 | 8834.7 µg/min/mL | Active | Active | Active | Active | 3307.75 µg·min/g | Active | tde | 0.987 h | 0.418 h | 2.76 ×10⁻² /min | 1.17 ×10⁻² /min | 62.4 h | 33.8 h | 24.7 h | 13.7 h | 2.05 ×10⁻² /hr | 1.11 ×10⁻² /hr | 5.05 ×10⁻² /hr | 2.81 ×10⁻² /hr | 
3 | COc1ccc2cc([C@H](C)C(=O)OCC/C(SSCc3ccccc3)=C(\C)N(C=O)CC(=O)OC[C@H]3O[C@H](O)[C@H](O)[C@@H](O)[C@@H]3O)ccc2c1 | 13348.87 µg/min/mL | Active | Active | Active | Active | 5669.45 µg·min/g | Active | tde | 0.755 h | 0.312 h | 3.71 ×10⁻² /min | 1.53 ×10⁻² /min | 30.1 h | 19.5 h | 24.1 h | 20.4 h | 3.56 ×10⁻² /hr | 2.3 ×10⁻² /hr | 3.39 ×10⁻² /hr | 2.87 ×10⁻² /hr | 
4 | COc1ccc2cc([C@H](C)C(=O)OCC/C(SSC(C)C)=C(\C)N(C=O)CC(=O)OC[C@H]3O[C@H](O)[C@H](O)[C@@H](O)[C@@H]3O)ccc2c1 | 16185.44 µg/min/mL | Active | Active | Active | Active | 6140.77 µg·min/g | Active | tde | 0.792 h | 0.343 h | 3.37 ×10⁻² /min | 1.46 ×10⁻² /min | 51 h | 28.6 h | 34 h | 21.7 h | 2.42 ×10⁻² /hr | 1.36 ×10⁻² /hr | 3.19 ×10⁻² /hr | 2.04 ×10⁻² /hr | 
5 | CCSS/C(CCOC(=O)[C@@H](C)c1ccc2cc(OC)ccc2c1)=C(/C)N(C=O)CC(=O)OC[C@H]1O[C@H](O)[C@H](O)[C@@H](O)[C@@H]1O | 12914.16 µg/min/mL | Active | Active | Active | Active | 4716.88 µg·min/g | Active | tde | 0.657 h | 0.243 h | 4.74 ×10⁻² /min | 1.77 ×10⁻² /min | 27.2 h | 25 h | 23.5 h | 16 h | 2.77 ×10⁻² /hr | 2.55 ×10⁻² /hr | 4.34 ×10⁻² /hr | 2.95 ×10⁻² /hr | 
6 | COc1ccc2cc([C@H](C)C(=O)O)ccc2c1 [NAPROXEN] | 3812.35 µg/min/mL |  |  |  |  |  |  |  |  |  |  |  |  |  |  |  |  |  |  |  | MRT (in vivo [17]): 1.41 h; Cmax (in vivo [18]): 17100 ng/g; Tmax (in vivo [19]): 0.75 h
